Tests used:
[1] = system: xenograft cancer models with PI3K-mutant, PTEN-null, and KRAS-mutant cell lines; settings: multiple xenograft models; cited from earlier work
advanced solid tumors = test: Tumor response by RECIST v1.0 / modified RECIST; type: in vivo, human
mTOR kinase = settings: read-out: inhibition constant (Ki) mTOR kinase; cited from earlier work
[2] = system: phospho-AKT (pAKT) (S473) in platelet-rich plasma; test: pAKT; type: in vivo, human
In short: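 Patients took oral test compound QD on 21/28 or 28/28 schedules. Total AKT and pAKT (S473) were measured by Meso Scale Discovery immunoassay. Results are percent change in pAKT from baseline.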

[3] = Plasma pharmacokinetics in patients; type: in vivo, human; settings: for half-life: human, plasma, po
In short: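 Oral test compound was given as a single dose on day 1 (7-day run-in for terminal half-life), then QD from day 8. PPI cohort: rabeprazole 20 mg days 4-7, co-dosed day 8, intensive sampling day 8. Quantified by LC-MS/MS.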

[4] = in vitro; weakly basic molecule; cited from earlier work
[5] = system: tumor glucose uptake (FDG-PET); test: FDG-PET tumor uptake; type: in vivo, human
In short: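 Patients with advanced solid tumours received oral test compound once daily. FDG-PET/CT scans were taken at baseline and 1-4 h after dosing on days 22 and 55. Scans were centrally assessed by EORTC criteria, with SUVmax change as the measure. PIK3CA hotspot mutations in archival FFPE tumour DNA were typed by DxS allele-specific PCR, qRT-PCR or Sanger sequencing.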

Cc1c(CN2CCN(C(=O)[C@H](C)O)CC2)sc2c(N3CCOCC3)nc(-c3cnc(N)nc3)nc12 [apitolisib]
Tumor growth inhibition [1]: Tumor growth inhibition has been demonstrated
Median time on study (advanced solid tumors; 40 mg 28/28): 2.9 months
stable disease with tumor regression (advanced solid tumors; 40 mg 28/28): 20 patients
time on study, range (advanced solid tumors; 40 mg 28/28): 1-21.2 months
PRs (advanced solid tumors; 40 mg 28/28, 49 RECIST evaluable patients): Five
PD as best radiological response (advanced solid tumors; 14 evaluable patients with PIK3CA mutations, 40 mg 28/28): 3
PRs as best radiological response (advanced solid tumors; 14 evaluable patients with PIK3CA mutations, 40 mg 28/28, 1 confirmed): 3
PR rate in MPM patients (advanced solid tumors; MPM): 12%
Median time on study (advanced solid tumors; MPM, 30 mg 28/28): 4 months
time on study, range (advanced solid tumors; MPM, 30 mg 28/28): 0.5-38.9 months
patients on study for more than 6 months (advanced solid tumors; MPM, 30 mg 28/28 (8 patients)): 30%
partial response rate (advanced solid tumors; RP2D 40 mg QD): 10.2%
dose from which anti-tumor activity was apparent (advanced solid tumors; in vivo): 8 mg
response rate with enrichment for PIK3CA mutations (advanced solid tumors; in vivo): 18.8%
single agent response rate (advanced solid tumors; in vivo): 10-19%
time on apitolisib (advanced solid tumors; one patient, metastatic clear cell ovarian cancer, 40 mg 28/28): 282 days
maximal tumor shrinkage, change from baseline (advanced solid tumors; one patient, metastatic clear cell ovarian cancer, E545K PIK3CA, 40 mg 28/28): −48.3%
patients continuing on study for over 12 months (advanced solid tumors; stage 1 (3 patients)): 5%
partial responses (PR) (advanced solid tumors; stage 1, among 56 patients): 4
confirmed responses (advanced solid tumors; stage 1, 32 mg QD 21/28 and 50 mg QD 21/28): 2
Ki (mTOR kinase): 17.3 nM
sustained pAKT inhibition ([2]; 40 mg 28/28): > 90%
doses with target modulation ([2]; in vivo): ≥ 16 mg
suppression of phosphorylated serine-473 AKT levels ([2]; platelet-rich plasma, within 4 hours, MTD 50 mg): ≥ 90%
half-life ([3]; mean terminal elimination half-life, patients): 678 min
half-life ([3]; terminal elimination half-life, range, patients): 196 to 2720 min
time of peak mean plasma concentration after dose ([3]; oral, patients): 1 to 2 h
impact of PPI on apitolisib PK ([3]; rabeprazole 20 mg daily for 5 days, 6 patients): no significant impact
accumulation ([3]; repeated QD doses): less than 1.2
drug solubility [4]: pH-dependent drug solubility
patients with PIK3CA mutations with more than 25% mean decrease in SUVmax ([5]; 40 mg QD): 9/12
patients with decrease in FDG-PET uptake of >25% ([5]; 40 mg QD (21/32)): 66%
PIK3CA mutation patients with FDG-PET response ([5]; all dose cohorts (10 out of 14)): 71%
